Measured values from ChEMBL document CHEMBL1137851, “2-Substituted benzoxazinone analogues as anti-human coronavirus (anti-HCoV) and ICAM-1 expression inhibition agents” (Bioorg Med Chem Lett, 2004).
≈ marks a conversion by molar mass, not a printed value. Numbered stars: 1 amine (or outer) side, 2 acyl side, 3 side chain; on linkers, the order of the positions; unused ones are H or OH. Bridge positions count the residues as written; N and C are the ends. Square brackets hold non-standard residues; d marks the D form. Peptide text beside a SMILES is read from it. I, II: the chains in the order shown. Actinocin(1to9) = Cc1c2oc3c(C)ccc(C(=O)[*:2])c3nc-2c(C(=O)[*:1])c(N)c1=O; NMeV = CN[C@H](C(=O)O)C(C)C; Sar = CNCC(=O)O

Columns and labels:
MRC5 [1] = assay: inhibitory concentration against anti-human coronavirus (HCoV) was determined in MRC-5 cells (human fibroblasts); format: functional, cell-based
Summary of the method: (§1)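 MRC-5 human fibroblasts (1.0×10^5 cells/mL in 3% FBS-DMEM) seeded and held 24 h at 37 °C, then infected with HCoV strain 229E at 20 TCID₅₀/well for 2 h at 37 °C. Compound added afterwards at various concentrations, in triplicate. Cell viability read by XTT after 4 days at 37 °C. Actinomycin D served as positive control.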

MRC5 [2] = assay: inhibitory concentration against anti-human coronavirus (HCoV) was determined in MRC-5 cells (human fibroblasts); Inactive; format: functional, cell-based; summary of the method: as §1
[3] = Effective dose for inhibition of intercellular adhesion molecule 1 (ICAM 1) expression; format: functional

Row | SMILES | IC50 (MRC5 [1]) [µg/mL] | IC50 (MRC5 [2]) | ED50 [3] [µg/mL]
1 | COc1cccc2c(=O)oc(-c3ccccc3Cl)nc12 | 5.79 (≈ 20.1 µM) |  | 
2 | O=c1oc(-c2ccccc2Br)nc2c1ccc1ccccc12 |  | Not Active | 
3 | Cc1c2oc3c(C)ccc(C(=O)N[C@@H]4C(=O)N[C@H](C(C)C)C(=O)N5CCC[C@H]5C(=O)N(C)CC(=O)N(C)[C@@H](C(C)C)C(=O)O[C@@H]4C)c3nc-2c(C(=O)N[C@@H]2C(=O)N[C@H](C(C)C)C(=O)N3CCC[C@H]3C(=O)N(C)CC(=O)N(C)[C@@H](C(C)C)C(=O)O[C@@H]2C)c(N)c1=O [DACTINOMYCIN] (I: T[dV]P[Sar][NMeV] / II: T[dV]P[Sar][NMeV]; ester I:1-I:C, II:1-II:C; linker I:N-II:N via Actinocin(1to9)) | 0.02 (≈ 0.0159 µM) |  | 
4 | O=c1oc(-c2ccccc2Cl)nc2c1ccc1ccccc12 |  | Not Active | 
5 | COc1cccc2c(=O)oc(-c3ccccc3F)nc12 | 1.92 (≈ 7.08 µM) |  | 
6 | O=c1oc(-c2ccccc2F)nc2c1ccc1ccccc12 |  | Not Active | 
7 | COc1cccc2c(=O)oc(-c3ccccc3Br)nc12 |  | Not Active | 
8 | COc1cccc2c(=O)oc(-c3ccc(Br)cc3)nc12 | 6.08 (≈ 18.3 µM) |  | 1 (≈ 3.01 µM)
9 | COc1cccc2c(=O)oc(-c3cccc(Cl)c3)nc12 | 5.06 (≈ 17.6 µM) |  | 
10 | COc1cccc2c(=O)oc(-c3ccc(Cl)cc3)nc12 | 7.59 (≈ 26.4 µM) |  | 0.5 (≈ 1.74 µM)
11 | COc1cccc2c(=O)oc(-c3ccccc3)nc12 | 6.83 (≈ 27 µM) |  | 
